ChEMBL document CHEMBL2401730, “The macrocyclic peptide natural product CJ-15,208 is orally active and prevents reinstatement of extinguished cocaine-seeking behavior” (J Nat Prod, 2013)
The source made the active and inactive calls. Where a SMILES comes first, the peptide text is derived from it. [ ]: non-standard residue; d: D form.

Tests used:
Mus musculus [1] = assay: Neurotoxicity in C57BL/6J mouse assessed as sedative effect at 10 to 60 mg/kg, po after 60 mins by rotarod test; format: toxicity, organism-based; set-up: dose 10-60 mg/kg, route oral; settings: in vivo, 1 h
Method in brief: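 Seven habituation trials, with the last used as baseline. Male C57BL/6J mice then received oral vehicle (1:1:8) or 10 or 60 mg/kg; the U50,488 comparator was given 10 mg/kg ip. Accelerating rotorod (0-20 rpm, 180 s maximum) over 60 min. Latency to fall expressed as % change from baseline; 7-8 mice/group; two-way ANOVA.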

Mus musculus [2] = assay: Antinociceptive activity in po dosed C57BL/6J mouse after 40 mins by warm water tail withdrawal assay; format: functional
Method in brief: (§1)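 Adult male C57BL/6J mice (20-25 g); baseline tail-withdrawal latency in 55 °C water measured, then oral dosing in 1:1:8 ethanol/Tween 80/0.9% saline vehicle. Latency re-measured repeatedly over time, 15 s cut-off. %antinociception = 100×(test−control)/(15−control). ED50 with 95% CI; 7-24 mice/group; repeated-measures ANOVA at 10 min intervals for hour 1 and hour 2.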

Mus musculus [3] = assay: Prevention of stress-induced reinstatement of extinguished cocaine cocaine seeking behavior in C57BL/6J mouse at 30 mg/kg, po qd for 2 days measured 3 hrs post last dose by forced swim test; format: functional, organism-based; set-up: dose 30 mg/kg
Method in brief: (§2)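 Counterbalanced CPP: four days of saline (30 min confinement), then cocaine 10 mg/kg sc 4 h later in the opposite compartment. Extinction followed over 3 weeks of twice-weekly tests. Oral 1:1:8 vehicle or 30/60 mg/kg given days 28-29, then either forced swim 3 h later or cocaine conditioning 30 min after day-29 dose. Place preference tested day 30 over 30 min; 12-16 mice/group; ANOVA/Tukey HSD.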

Mus musculus [4] = assay: Antinociceptive activity in C57BL/6J mouse at 60 mg/kg, po after 140 mins by warm water tail withdrawal assay; format: functional, organism-based; set-up: dose 60 mg/kg; method in brief: as §1
Mus musculus [5] = assay: Antinociceptive activity in C57BL/6J mouse at 0.3 mg/kg, po after 60 mins by warm water tail withdrawal assay; format: functional, organism-based; set-up: dose 0.3 mg/kg; method in brief: as §1
Mus musculus [6] = assay: Prevention of cocaine-induced reinstatement of extinguished cocaine seeking behavior in C57BL/6J mouse at 30 to 60 mg/kg, po qd for 2 days followed by additional cycle of cocaine place conditioning at 30 mins post last dose measured on day 3; format: functional, organism-based; method in brief: as §2
Mus musculus [7] = assay: Antagonist activity at kappa opioid receptor in po dosed C57BL/6J mouse assessed as inhibition of icv dosed U50,488-induced antinociception effect incubated for 3 hrs prior to testing by warm water tail withdrawal assay; format: functional, organism-based
Method in brief: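 Male C57BL/6J mice (20-25 g) given test agent orally in 1:1:8 ethanol/Tween 80/saline; 3 h later U50,488 given ip (10 mg/kg, in saline) or icv (30 nmol), with tail-withdrawal testing in 55 °C water 40 or 20 min afterwards, respectively. 15 s cut-off; % antinociception calculated from baseline latency. 8 mice/group; one-way ANOVA with Tukey HSD.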

Mus musculus [8] = assay: Antagonist activity at kappa opioid receptor in po dosed C57BL/6J mouse assessed as inhibition of ip dosed U50,488-induced antinociception effect incubated for 3 hrs prior to testing by warm water tail withdrawal assay
Mus musculus [9] = assay: Antinociceptive activity in C57BL/6J mouse at 1 to 30 mg/kg, po after 120 mins by warm water tail withdrawal assay; format: functional, organism-based; method in brief: as §1
Mus musculus [10] = assay: Prevention of stress-induced reinstatement of extinguished cocaine seeking behavior in C57BL/6J mouse at 60 mg/kg, po qd for 2 days measured 3 hrs post last dose by forced swim test; format: functional, organism-based; set-up: dose 60 mg/kg; method in brief: as §2
Mus musculus [11] = assay: Antinociceptive activity in C57BL/6J mouse at 1 to 60 mg/kg, po after 60 mins by warm water tail withdrawal assay; format: functional, organism-based; method in brief: as §1

In the case of `O=C1N[C@@H](Cc2ccccc2)C(=O)N2CCC[C@@H]2C(=O)N[C@@H](Cc2ccccc2)C(=O)N[C@H]1Cc1c[nH]c2ccccc12` (cyclo(FWF[dP])), the Activity (Mus musculus [1]) is reported as “Non-toxic”, the ED50 (Mus musculus [2]) is reported as 3.49 mg/kg and the Activity (Mus musculus [3]) is reported as “inactive”. For the same compound, the Activity (Mus musculus [4]) was “Active”, the Activity (Mus musculus [5]) was “inactive” and the Activity (Mus musculus [6]) was “Active”. The inhibition (Mus musculus [7]) was “Dose-dependent effect”, the inhibition (Mus musculus [8]) was “Dose-dependent effect” and the Activity (Mus musculus [9]) was “inactive”. The Activity (Mus musculus [10]) was “Active” and the Activity (Mus musculus [11]) was “Active”.
